Laboratory results reported in ChEMBL document CHEMBL5649168, “Discovery of a selective catalytic p300/CBP inhibitor that targets lineage-specific tumours” (Nature, 2017).
pEC50, pIC50: −log10 of the molar value.

Experiments:
[1] = target: Ca2+ channel (L, dihydropyridine site) (Homo sapiens, UniProt O60840+Q01668+Q13698+Q13936); assay: Inhibition of Ca2+ channel (L, dihydropyridine site) (unknown origin) at 10 uM by radioligand binding assay relative to control; format: protein assay
MAO-B = MAO-B (Homo sapiens, UniProt P27338); assay: Inhibition of human recombinant MAO-B at 10 uM by radioligand binding assay relative to control
[2] = target: Tyrosine-protein kinase BTK (Homo sapiens, UniProt Q06187); assay: Inhibition of BTK (unknown origin)
[3] = target: Cyclin-dependent kinase 11B (Homo sapiens, UniProt P21127); assay: Inhibition of CDK11 (unknown origin)
[4] = Inhibition of CDK7/Cyclin H (unknown origin); set-up: species or system Homo sapiens
[5] = Inhibition of CDK9/Cyclin K (unknown origin); set-up: species or system Homo sapiens
[6] = target: Hepatocyte growth factor receptor (Homo sapiens, UniProt P08581); assay: Inhibition of c-MET (unknown origin)
[7] = target: Fibroblast growth factor receptor 1 (Homo sapiens, UniProt P11362); assay: Inhibition of FGFR1 (unknown origin)
[8] = target: Serine/threonine-protein kinase PAK 4 (Homo sapiens, UniProt O96013); assay: Inhibition of PAK4KD (unknown origin)
[9] = target: Serine/threonine-protein kinase pim-1 (Homo sapiens, UniProt P11309); assay: Inhibition of Pim1 (unknown origin)
Serine/threonine-protein kinase pim-1, sequence (P11309 whole entry): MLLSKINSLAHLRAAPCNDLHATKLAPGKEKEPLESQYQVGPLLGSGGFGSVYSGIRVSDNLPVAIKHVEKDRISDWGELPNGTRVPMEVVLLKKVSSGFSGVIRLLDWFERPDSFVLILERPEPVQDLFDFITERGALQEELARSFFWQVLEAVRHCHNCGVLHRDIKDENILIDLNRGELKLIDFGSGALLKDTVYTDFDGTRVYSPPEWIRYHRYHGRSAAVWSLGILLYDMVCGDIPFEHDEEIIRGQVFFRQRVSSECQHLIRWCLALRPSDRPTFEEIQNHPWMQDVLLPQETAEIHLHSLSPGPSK

[10] = target: Rho-associated protein kinase 2 (Homo sapiens, UniProt O75116); assay: Inhibition of Rock2 (unknown origin)
[11] = target: T1, CREB-binding protein/Histone acetyltransferase p300 (Homo sapiens, UniProt Q09472+Q92793); assay: Inhibition of p300/CBP in human 22Rv1 cells assessed as reduction in H3K18Ac level incubated for 24 hrs by Hoechst 33342 staining based high content microscopy analysis; format: cell-based
T1 sequence (Q09472 whole entry, looked up): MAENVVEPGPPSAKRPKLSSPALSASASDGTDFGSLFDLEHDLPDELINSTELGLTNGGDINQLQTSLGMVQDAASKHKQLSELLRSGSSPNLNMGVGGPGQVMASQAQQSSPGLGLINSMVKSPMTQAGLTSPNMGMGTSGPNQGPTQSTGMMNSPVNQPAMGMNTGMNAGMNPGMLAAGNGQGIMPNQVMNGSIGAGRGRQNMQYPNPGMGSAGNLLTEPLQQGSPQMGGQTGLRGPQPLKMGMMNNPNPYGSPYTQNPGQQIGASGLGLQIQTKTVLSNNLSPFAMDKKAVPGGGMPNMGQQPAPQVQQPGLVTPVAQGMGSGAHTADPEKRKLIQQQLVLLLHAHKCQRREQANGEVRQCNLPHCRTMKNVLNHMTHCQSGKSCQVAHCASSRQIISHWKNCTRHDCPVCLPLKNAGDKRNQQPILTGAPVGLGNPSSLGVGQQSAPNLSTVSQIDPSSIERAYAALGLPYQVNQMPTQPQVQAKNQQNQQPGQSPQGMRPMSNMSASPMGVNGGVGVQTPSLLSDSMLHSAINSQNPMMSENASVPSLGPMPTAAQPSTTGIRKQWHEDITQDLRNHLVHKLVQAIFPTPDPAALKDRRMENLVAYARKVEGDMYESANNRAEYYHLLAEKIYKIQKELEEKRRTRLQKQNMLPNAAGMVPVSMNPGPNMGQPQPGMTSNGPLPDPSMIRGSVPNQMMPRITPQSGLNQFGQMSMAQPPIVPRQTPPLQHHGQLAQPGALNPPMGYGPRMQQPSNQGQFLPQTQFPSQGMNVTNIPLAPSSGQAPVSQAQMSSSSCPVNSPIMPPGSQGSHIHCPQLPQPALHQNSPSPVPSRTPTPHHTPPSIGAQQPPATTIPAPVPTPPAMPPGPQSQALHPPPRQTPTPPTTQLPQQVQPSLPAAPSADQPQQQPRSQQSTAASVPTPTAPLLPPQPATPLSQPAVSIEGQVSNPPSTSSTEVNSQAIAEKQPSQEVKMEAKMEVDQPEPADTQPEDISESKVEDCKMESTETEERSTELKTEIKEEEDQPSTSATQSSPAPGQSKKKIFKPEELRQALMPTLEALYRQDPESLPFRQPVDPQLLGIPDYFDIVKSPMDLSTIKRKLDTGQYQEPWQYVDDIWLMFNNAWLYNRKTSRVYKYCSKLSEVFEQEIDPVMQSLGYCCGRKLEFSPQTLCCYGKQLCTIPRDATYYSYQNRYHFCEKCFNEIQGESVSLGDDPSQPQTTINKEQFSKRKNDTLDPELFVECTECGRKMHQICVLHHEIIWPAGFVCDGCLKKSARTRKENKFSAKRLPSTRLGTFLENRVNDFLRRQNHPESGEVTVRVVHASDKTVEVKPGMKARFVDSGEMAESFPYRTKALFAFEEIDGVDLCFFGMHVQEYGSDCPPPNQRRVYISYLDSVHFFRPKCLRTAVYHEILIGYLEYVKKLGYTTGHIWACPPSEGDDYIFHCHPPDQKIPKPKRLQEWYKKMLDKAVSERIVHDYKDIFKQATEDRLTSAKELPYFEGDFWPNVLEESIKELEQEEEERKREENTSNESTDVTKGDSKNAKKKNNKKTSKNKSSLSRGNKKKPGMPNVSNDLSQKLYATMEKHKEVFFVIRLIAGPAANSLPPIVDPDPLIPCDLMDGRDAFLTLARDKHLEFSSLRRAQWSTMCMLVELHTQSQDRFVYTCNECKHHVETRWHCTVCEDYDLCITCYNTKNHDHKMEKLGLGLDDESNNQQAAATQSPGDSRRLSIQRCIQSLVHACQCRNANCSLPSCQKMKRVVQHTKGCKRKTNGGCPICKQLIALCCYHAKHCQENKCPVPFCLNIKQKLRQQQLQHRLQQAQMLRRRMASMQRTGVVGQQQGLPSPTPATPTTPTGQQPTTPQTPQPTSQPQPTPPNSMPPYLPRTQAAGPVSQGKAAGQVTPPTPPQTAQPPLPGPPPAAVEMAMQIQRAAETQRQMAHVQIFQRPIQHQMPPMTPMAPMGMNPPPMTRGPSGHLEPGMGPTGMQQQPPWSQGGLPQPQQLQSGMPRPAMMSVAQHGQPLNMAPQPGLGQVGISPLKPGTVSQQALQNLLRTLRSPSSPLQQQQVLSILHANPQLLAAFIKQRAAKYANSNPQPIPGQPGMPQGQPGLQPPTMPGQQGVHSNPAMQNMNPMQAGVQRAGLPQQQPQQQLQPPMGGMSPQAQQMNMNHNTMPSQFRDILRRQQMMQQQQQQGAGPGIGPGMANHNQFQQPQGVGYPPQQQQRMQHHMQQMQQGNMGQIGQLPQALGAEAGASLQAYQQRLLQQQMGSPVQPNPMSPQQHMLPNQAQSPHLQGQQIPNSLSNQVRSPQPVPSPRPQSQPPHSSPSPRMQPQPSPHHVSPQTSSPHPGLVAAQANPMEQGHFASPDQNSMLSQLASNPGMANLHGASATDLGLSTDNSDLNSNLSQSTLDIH
T1 sequence (Q92793 whole entry, looked up): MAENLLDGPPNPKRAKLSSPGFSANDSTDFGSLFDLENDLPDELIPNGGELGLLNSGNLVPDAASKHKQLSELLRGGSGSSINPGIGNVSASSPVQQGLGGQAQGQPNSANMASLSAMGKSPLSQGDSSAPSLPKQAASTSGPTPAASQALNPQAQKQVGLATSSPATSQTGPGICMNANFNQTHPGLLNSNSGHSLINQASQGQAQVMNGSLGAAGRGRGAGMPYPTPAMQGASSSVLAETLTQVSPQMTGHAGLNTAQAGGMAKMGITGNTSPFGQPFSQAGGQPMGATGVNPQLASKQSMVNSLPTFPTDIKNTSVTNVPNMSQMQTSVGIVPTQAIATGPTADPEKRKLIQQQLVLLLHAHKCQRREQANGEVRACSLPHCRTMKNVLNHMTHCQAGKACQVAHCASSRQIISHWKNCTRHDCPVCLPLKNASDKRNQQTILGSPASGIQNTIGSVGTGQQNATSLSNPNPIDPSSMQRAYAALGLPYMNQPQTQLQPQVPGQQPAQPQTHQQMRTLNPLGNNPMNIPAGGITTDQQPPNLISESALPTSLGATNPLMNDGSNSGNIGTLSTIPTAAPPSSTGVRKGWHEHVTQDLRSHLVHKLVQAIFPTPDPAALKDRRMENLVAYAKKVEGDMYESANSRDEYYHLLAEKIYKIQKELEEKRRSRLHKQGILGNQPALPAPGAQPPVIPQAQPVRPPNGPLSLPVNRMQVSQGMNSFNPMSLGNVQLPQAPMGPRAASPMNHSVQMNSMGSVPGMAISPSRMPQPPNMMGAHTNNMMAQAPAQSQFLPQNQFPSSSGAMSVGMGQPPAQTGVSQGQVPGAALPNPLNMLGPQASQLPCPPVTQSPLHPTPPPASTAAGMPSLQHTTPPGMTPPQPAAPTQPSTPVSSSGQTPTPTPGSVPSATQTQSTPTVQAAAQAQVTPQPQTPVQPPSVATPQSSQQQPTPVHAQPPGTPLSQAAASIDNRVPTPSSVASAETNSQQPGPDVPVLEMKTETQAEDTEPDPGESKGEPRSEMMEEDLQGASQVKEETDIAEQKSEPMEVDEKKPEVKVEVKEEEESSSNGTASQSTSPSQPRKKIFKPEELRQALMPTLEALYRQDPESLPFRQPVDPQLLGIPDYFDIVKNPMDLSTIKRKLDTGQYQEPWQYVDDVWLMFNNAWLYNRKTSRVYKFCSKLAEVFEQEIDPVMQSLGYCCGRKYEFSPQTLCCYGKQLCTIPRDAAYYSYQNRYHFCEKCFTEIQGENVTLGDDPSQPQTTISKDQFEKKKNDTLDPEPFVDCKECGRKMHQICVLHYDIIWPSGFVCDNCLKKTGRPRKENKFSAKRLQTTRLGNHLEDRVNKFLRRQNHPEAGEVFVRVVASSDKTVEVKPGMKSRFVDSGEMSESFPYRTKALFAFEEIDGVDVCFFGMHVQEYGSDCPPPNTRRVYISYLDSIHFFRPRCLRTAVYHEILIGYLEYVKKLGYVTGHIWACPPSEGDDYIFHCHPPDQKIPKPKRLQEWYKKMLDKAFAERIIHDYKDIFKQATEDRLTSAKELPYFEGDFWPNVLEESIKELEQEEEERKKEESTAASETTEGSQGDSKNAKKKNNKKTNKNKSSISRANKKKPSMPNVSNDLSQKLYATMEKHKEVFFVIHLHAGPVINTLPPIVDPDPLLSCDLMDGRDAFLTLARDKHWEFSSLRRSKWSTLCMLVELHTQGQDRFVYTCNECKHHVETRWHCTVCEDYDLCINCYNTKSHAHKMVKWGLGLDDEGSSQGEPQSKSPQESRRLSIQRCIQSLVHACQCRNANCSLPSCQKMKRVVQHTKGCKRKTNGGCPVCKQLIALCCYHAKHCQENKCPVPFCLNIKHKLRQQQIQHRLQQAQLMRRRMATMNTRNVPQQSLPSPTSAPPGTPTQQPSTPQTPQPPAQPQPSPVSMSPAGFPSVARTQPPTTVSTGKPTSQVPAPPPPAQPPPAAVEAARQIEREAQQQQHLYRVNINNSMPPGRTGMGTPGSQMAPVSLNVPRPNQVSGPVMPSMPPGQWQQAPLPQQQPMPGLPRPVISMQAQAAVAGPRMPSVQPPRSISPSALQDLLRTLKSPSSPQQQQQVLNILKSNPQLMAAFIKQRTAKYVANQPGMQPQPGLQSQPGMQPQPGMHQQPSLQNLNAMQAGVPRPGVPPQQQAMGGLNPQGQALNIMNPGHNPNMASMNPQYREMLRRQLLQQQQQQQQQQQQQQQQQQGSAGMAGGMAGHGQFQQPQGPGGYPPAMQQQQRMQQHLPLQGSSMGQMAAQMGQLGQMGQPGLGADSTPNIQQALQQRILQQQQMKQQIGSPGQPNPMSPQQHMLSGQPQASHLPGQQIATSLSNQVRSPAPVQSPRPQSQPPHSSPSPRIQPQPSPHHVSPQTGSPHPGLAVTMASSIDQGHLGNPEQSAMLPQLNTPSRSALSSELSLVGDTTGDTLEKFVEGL
How it was run: (§1)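 Cells received an 8-point half-log dilution series from 10 µM. They were then fixed in 10% formaldehyde (10 min, RT), permeabilised with 0.1% Triton X-100 and blocked with 1% BSA for 1 h. Primary antibodies were applied overnight at 4 °C, followed by Alexa488 anti-rabbit, Alexa555 anti-mouse and Hoechst 33342 for 1 h. Fifteen fields per well were imaged and average mean intensity taken. EC50 came from a sigmoidal fit.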

[12] = target: T1, CREB-binding protein/Histone acetyltransferase p300; assay: Inhibition of p300/CBP in human 22Rv1 cells assessed as reduction in H3K9Ac level incubated for 1 hr by Hoechst 33342 staining based high content microscopy analysis; format: cell-based; how it was run: as §1
VCaP = assay: Antiproliferative activity against human VCaP cells assessed as inhibition of cell viability incubated for 3 to 5 days by Celltiter-Glo luminescent assay; format: functional, cell-based
CWR22R = assay: Antiproliferative activity against human 22Rv1 cells assessed as inhibition of cell viability incubated for 3 to 5 days by Celltiter-Glo luminescent assay; format: functional, cell-based
Hs 294T = assay: Antiproliferative activity against human Hs294T cells assessed as inhibition of cell viability incubated for 3 to 5 days by Celltiter-Glo luminescent assay; format: functional, cell-based
NCI-H2081 = assay: Antiproliferative activity against human NCI-H2081 cells assessed as inhibition of cell viability incubated for 3 to 5 days by Celltiter-Glo luminescent assay; format: functional, cell-based
EMT6 = assay: Antiproliferative activity against mouse EMT6 cells assessed as inhibition of cell viability incubated for 3 to 5 days by Celltiter-Glo luminescent assay; format: functional, cell-based
4T1 = assay: Antiproliferative activity against mouse 4T1 cells assessed as inhibition of cell viability incubated for 3 to 5 days by Celltiter-Glo luminescent assay; format: functional, cell-based
HCC38 = assay: Antiproliferative activity against human HCC38 cells assessed as inhibition of cell viability incubated for 3 to 5 days by Celltiter-Glo luminescent assay; format: functional, cell-based
MM1.S = assay: Antiproliferative activity against human MM1.S cells assessed as inhibition of cell viability incubated for 3 to 5 days by Celltiter-Glo luminescent assay; format: functional, cell-based
KARPAS-422 = assay: Antiproliferative activity against human KARPAS-422 cells assessed as inhibition of cell viability incubated for 3 to 5 days by Celltiter-Glo luminescent assay; format: functional, cell-based
SU-DHL-6 = assay: Antiproliferative activity against human SU-DHL-6 cells assessed as inhibition of cell viability incubated for 3 to 5 days by Celltiter-Glo luminescent assay; format: functional, cell-based
Pfeiffer = assay: Antiproliferative activity against human Pfeiffer cells assessed as inhibition of cell viability incubated for 3 to 5 days by Celltiter-Glo luminescent assay; format: functional, cell-based
GA-10 = assay: Antiproliferative activity against human GA-10 cells assessed as inhibition of cell viability incubated for 3 to 5 days by Celltiter-Glo luminescent assay; format: functional, cell-based
Rec1 = assay: Antiproliferative activity against human REC1 cells assessed as inhibition of cell viability incubated for 3 to 5 days by Celltiter-Glo luminescent assay; format: functional, cell-based
OCI-AML2 = assay: Antiproliferative activity against human OCI-AML2 cells assessed as inhibition of cell viability incubated for 3 to 5 days by Celltiter-Glo luminescent assay; format: functional, cell-based
KARPAS-299 = assay: Antiproliferative activity against human KARPAS-299 cells assessed as inhibition of cell viability incubated for 3 to 5 days by Celltiter-Glo luminescent assay; format: functional, cell-based
[13] = AUC in CB17 SCID mouse xenografted with LuCaP-77 CR cell at 100 mg/kg, ip administered for 7 days; format: ADME, organism-based; details: in vivo, time 7 day
cells = details: Homo sapiens, MINO

CNC(=O)Nc1ccc2c(c1)CC[C@@]21OC(=O)N(CC(=O)N(Cc2ccc(F)cc2)[C@@H](C)C(F)(F)F)C1=O [A-485]
inhibition at 10 µM [1]: -9% | inhibition at 10 µM (MAO-B): -20% | pIC50 [2]: < 5.00 | pIC50 [3]: < 5.00 | pIC50 [4]: < 5.00 | pIC50 [5]: < 5.00 | pIC50 [6]: < 5.00 | pIC50 [7]: < 5.00 | pIC50 [8]: < 5.00 | pIC50 [9]: < 5.00 | pIC50 [10]: < 5.00 | INH [11]: 3.79 µM | INH [12]: > 10 µM | pEC50 (VCaP): 7.40 | pEC50 (CWR22R): 6.49 | pEC50 (Hs 294T): 5.05 | pEC50 (NCI-H2081): < 5.00 | pEC50 (EMT6): 6.30 | pEC50 (4T1): < 5.00 | pEC50 (HCC38): < 5.00 | pEC50 (MM1.S): 6.74 | pEC50 (KARPAS-422): 6.60 | pEC50 (SU-DHL-6): 6.12 | pEC50 (Pfeiffer): 6.07 | pEC50 (GA-10): 5.97 | pEC50 (Rec1): < 5.00 | pEC50 (OCI-AML2): 5.69 | pEC50 (KARPAS-299): < 5.00 | AUC at 168 h [13]: 417 µg·h/mL | pEC50 (cells): 6.28
